Laboratory results from ChEMBL document CHEMBL1122239, “Synthesis and biological properties of new hexapeptide substrates for vitamin K dependent carboxylase. Evidence for X-Pro cis/trans amide bond interconversions in prothrombin precursor fragment 18-23” (J Med Chem, 1983).

T1: Vitamin K-dependent gamma-carboxylase (Rattus norvegicus) (UniProt O88496)
T1 sequence (whole entry): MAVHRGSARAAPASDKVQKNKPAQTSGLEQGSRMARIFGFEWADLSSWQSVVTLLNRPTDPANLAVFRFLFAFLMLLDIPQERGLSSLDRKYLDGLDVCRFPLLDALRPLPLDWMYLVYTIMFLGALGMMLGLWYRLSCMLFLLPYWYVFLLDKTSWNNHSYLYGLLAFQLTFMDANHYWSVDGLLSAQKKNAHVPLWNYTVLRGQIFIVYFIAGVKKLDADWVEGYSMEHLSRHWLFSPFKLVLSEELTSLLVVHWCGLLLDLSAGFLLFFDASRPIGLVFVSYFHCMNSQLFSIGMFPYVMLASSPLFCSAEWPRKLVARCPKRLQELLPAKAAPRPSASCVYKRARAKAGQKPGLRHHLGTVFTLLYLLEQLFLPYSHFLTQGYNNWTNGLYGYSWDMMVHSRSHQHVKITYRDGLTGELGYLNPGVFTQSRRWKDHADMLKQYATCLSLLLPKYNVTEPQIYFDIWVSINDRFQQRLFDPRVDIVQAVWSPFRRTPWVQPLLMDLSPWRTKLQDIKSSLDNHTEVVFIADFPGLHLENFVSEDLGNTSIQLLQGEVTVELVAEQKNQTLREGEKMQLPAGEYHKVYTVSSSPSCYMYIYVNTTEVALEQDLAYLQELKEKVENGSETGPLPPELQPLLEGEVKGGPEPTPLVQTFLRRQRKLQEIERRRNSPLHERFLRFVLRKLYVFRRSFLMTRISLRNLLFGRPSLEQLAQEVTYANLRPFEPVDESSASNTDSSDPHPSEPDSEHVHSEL


Legend:
Type in all cases: functional
[1] = target: T1, Vitamin K-dependent gamma-carboxylase (Rattus norvegicus); assay: Compound was evaluated as substrates for vitamin K dependent carboxylase and percent CO2 incorporation was determined at 0.25 mM concentrations
Method in brief: (§1)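 Vitamin K dependent carboxylase, which needs O2, reduced vitamin K and CO2, was given each hexapeptide directly as substrate at 0.25, 1, 4.25 or 5.5 mM. Carboxylation of Glu to Gla was reported as percent CO2 incorporation. The full assay procedure is given only by reference to earlier work.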

[2] = Carboxylation of 0.25 mM Phe-Leu-Glu-Glu-Leu at a concentration of 1 mM
Method in brief: (§2)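 Inhibition format: the hexapeptide was added at 1, 4.25 or 5.5 mM to a carboxylase reaction containing 0.25 mM H-Phe-Leu-Glu-Glu-Leu-OH as the reference substrate. Carboxylation of the pentapeptide was reported as a percentage. The detailed assay procedure is given only by reference to earlier work.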

[3] = target: T1, Vitamin K-dependent gamma-carboxylase (Rattus norvegicus); assay: Compound was evaluated as substrates for vitamin K dependent carboxylase and percent CO2 incorporation was determined at 5.5 mM concentrations; method in brief: as §1
[4] = Carboxylation of 0.25 mM Phe-Leu-Glu-Glu-Leu at a concentration of 5.5 mM; method in brief: as §2
[5] = target: T1, Vitamin K-dependent gamma-carboxylase (Rattus norvegicus); assay: Compound was evaluated as substrates for vitamin K dependent carboxylase and percent CO2 incorporation was determined at 1 mM concentrations; method in brief: as §1
[6] = target: T1, Vitamin K-dependent gamma-carboxylase (Rattus norvegicus); assay: Compound was evaluated as substrates for vitamin K dependent carboxylase and percent CO2 incorporation was determined at 4.25 mM concentrations; method in brief: as §1
[7] = Carboxylation of 0.25 mM Phe-Leu-Glu-Glu-Leu at a concentration of 4.25 mM; method in brief: as §2
[8] = substrate: CC(C)C[C@H](NC(=O)[C@H](CC(N)=O)NC(=O)[C@H]1CSSC[C@H](NC(=O)[C@H](CCC(=O)O)NC(=O)[C@H](CCCN=C(N)N)NC(=O)[C@H](CCC(=O)O)NC(=O)[C@H](CC(C)C)NC(=O)[C@@H](N)CC(N)=O)C(=O)N[C@@H](CC(C)C)C(=O)N[C@H](CCC(=O)O)C(=O)N[C@@H](CCC(=O)O)C(=O)N2CCC[C@@H]2C(=O)N1)C(=O)N[C@@H](CCC(=O)O)C(=O)N[C@@H](CCCN=C(N)N)C(=O)N[C@@H](CCC(=O)O)C(=O)N[C@@H](CS)C(=O)O; assay: (§3) Compound was evaluated as substrates for vitamin K dependent carboxylase; method in brief: as §1
[9] = substrate: CC(C)C[C@H](NC(=O)[C@@H](N)CC(N)=O)C(=O)N[C@@H](CCC(=O)O)C(=O)N[C@@H](CCCN=C(N)N)C(=O)N[C@@H](CCC(=O)O)C(=O)N[C@@H](CS)C(=O)O; assay: as §3; method in brief: as §1
[10] = substrate: CC(C)C[C@H](NC(=O)[C@H](CCC(=O)O)NC(=O)[C@H](CCC(=O)O)NC(=O)[C@H](CC(C)C)NC(=O)[C@@H](N)Cc1ccccc1)C(=O)O; assay: as §3; method in brief: as §1
[11] = substrate: CC(C)C[C@H]1NC(=O)[C@H](N)CSSC[C@@H](C(=O)O)NC(=O)[C@@H]2CCCN2C(=O)[C@@H](CCC(=O)O)NC(=O)[C@H](CCC(=O)O)NC1=O; assay: (§4) Compound was evaluated as substrates for vitamin K dependent carboxylase and percent CO2 incorporation was determined; method in brief: as §1
[12] = substrate: COC(=O)[C@@H]1CSSC[C@@H](NC(C)=O)C(=O)N[C@H](CC(C)C)C(=O)N[C@@H](CCC(=O)O)C(=O)N[C@H](CCC(=O)O)C(=O)N2CCC[C@H]2C(=O)N1; assay: as §4; method in brief: as §1

Row | Incorporation [1] | Incorporation [3] | Incorporation [5] | Incorporation [6] | Molecule | Incorporation [2] | Incorporation [4] | Incorporation [7] | Km [8] | Km [9] | Km [10] | Km [11] | Km [12]
1 | 7.5% | 8.7% | 7% | – | CC(C)C[C@H]1NC(=O)[C@H](N)CSSC[C@@H](C(=O)O)NC(=O)[C@@H]2CCCN2C(=O)[C@@H](CCC(=O)O)NC(=O)[C@H](CCC(=O)O)NC1=O | 98% | 78% | – | – | – | – | – | –
2 | 14% | – | 16% | 24% | CC(C)C[C@H](NC(=O)[C@H](C)N)C(=O)N[C@@H](CCC(=O)O)C(=O)N[C@@H](CCC(=O)O)C(=O)N1CCC[C@@H]1C(=O)N[C@@H](C)C(=O)O | 99% | – | 134% | – | – | – | – | –
3 | 63% | – | 60% | 59% | CC(C)C[C@H]1NC(=O)[C@H](N)CSSC[C@@H](C(=O)O)NC(=O)[C@@H](C)NC(=O)[C@@H](CCC(=O)O)NC(=O)[C@H](CCC(=O)O)NC1=O | 94% | – | 83% | – | – | – | – | –
4 | 3.3% | 2.2% | 2.4% | – | COC(=O)[C@@H]1CSSC[C@@H](NC(C)=O)C(=O)N[C@H](CC(C)C)C(=O)N[C@@H](CCC(=O)O)C(=O)N[C@H](CCC(=O)O)C(=O)N2CCC[C@H]2C(=O)N1 | 51% | 54% | – | – | – | – | – | –
5 | 50% | – | 48% | 56% | CC(C)C[C@H]1NC(=O)[C@H](N)CSSC[C@@H](C(=O)O)NC(=O)[C@H](C)NC(=O)[C@@H](CCC(=O)O)NC(=O)[C@H](CCC(=O)O)NC1=O | 103% | – | 85% | – | – | – | – | –
6 | – | – | – | – | Vitamin K-dependent gamma-carboxylase (Rattus norvegicus), O88496 (protein) MAVHRGSARAAPASDKVQKNKPAQTSGLEQGSRMARIFGFEWADLSSWQSVVTLLNRPTDPANLAVFRFLFAFLMLLDIPQERGLSSLDRKYLDGLDVCRFPLLDALRPLPLDWMYLVYTIMFLGALGMMLGLWYRLSCMLFLLPYWYVFLLDKTSWNNHSYLYGLLAFQLTFMDANHYWSVDGLLSAQKKNAHVPLWNYTVLRGQIFIVYFIAGVKKLDADWVEGYSMEHLSRHWLFSPFKLVLSEELTSLLVVHWCGLLLDLSAGFLLFFDASRPIGLVFVSYFHCMNSQLFSIGMFPYVMLASSPLFCSAEWPRKLVARCPKRLQELLPAKAAPRPSASCVYKRARAKAGQKPGLRHHLGTVFTLLYLLEQLFLPYSHFLTQGYNNWTNGLYGYSWDMMVHSRSHQHVKITYRDGLTGELGYLNPGVFTQSRRWKDHADMLKQYATCLSLLLPKYNVTEPQIYFDIWVSINDRFQQRLFDPRVDIVQAVWSPFRRTPWVQPLLMDLSPWRTKLQDIKSSLDNHTEVVFIADFPGLHLENFVSEDLGNTSIQLLQGEVTVELVAEQKNQTLREGEKMQLPAGEYHKVYTVSSSPSCYMYIYVNTTEVALEQDLAYLQELKEKVENGSETGPLPPELQPLLEGEVKGGPEPTPLVQTFLRRQRKLQEIERRRNSPLHERFLRFVLRKLYVFRRSFLMTRISLRNLLFGRPSLEQLAQEVTYANLRPFEPVDESSASNTDSSDPHPSEPDSEHVHSEL | – | – | – | 0.001 mM | 8 mM | 8 mM | 8 mM | 8 mM
